Lung fibro prol = blocks proliferation of human lung fibroblasts; LL 47 human lung fibroblast viability, ATP luminescence; hits give low values; viability, % at 10 µM; 1.1% of 85,000 active; AID 719;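 active = viability at or below 50% in the single dose screen; inactive = viability above 50%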;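 also: compound exposure lasted 72 h before the ATP readout; 100% = median luminescence of untreated cell-only wells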
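Times – overnight cell rest, 72 h compound treatment at 37 °C · Test system – human lung fibroblast line LL 47, low passage · Amount – 1,150 cells in each well · Controls – cell-only wells, no compound · Doses – 0.1% DMSO in all compound wells · Measured by – CellTiter-Glo luminescence · Buffer or medium – IMEM plus 15% FBS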
HCT116 bCat-KO = beta-catenin-lacking colon tumor cell growth suppression. HCT116 beta-catenin knockout viability, CellTiter-Glo, 60 h; hits give low values. 1.5% of 140,000 active. viability, % at 10 µM. AID 818;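 active = viability at or under a set limit, the compound median less 4 SD, cut at about 6% in these data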;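 also: 0% = Hyamine 1622 control at 20 µM and 100% = untreated cell control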
HUVEC prolif 384 = inhibitors of human endothelial cell proliferation; HUVEC proliferation, CellTiter-Glo luminescence, 72 h; hits give low values; 1.1% of 86,000 active; viability, % at 10 µM (by protocol);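 active = viability at or below 30%; inactive = viability above 30%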;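 also: 100% = median luminescence of DMSO-only cell control wells on each plate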
H69AR growth 86K = growth inhibitors of human H69AR lung tumor cells | 6% of 85,000 active | viability, % at 10 µM | H69AR lung tumor viability, ATP luminescence, 72 h; hits give low values;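 active = viability at or below 40%; inactive = viability above 40%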;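 also: multidrug resistant small cell line overexpressing MRP-1 efflux transporter; 100% = mean luminescence of untreated control wells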
PTEN del growth = suppresses growth of cells with PTEN deletion | HCT116 PTEN-null viability, CellTiter-Glo, 60 h; hits give low values | viability, % at 10 µM | 1.2% of 140,000 active | AID 827;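 active = viability at or below a set limit, 4 SD under the median of all tested compounds, cut at about 3.7% in these data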;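 also: PTEN knockout HCT116 line with beta catenin targeted HCT116 as companion control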
Numbers without * were called inactive; · = not tested or not shown. The full list was thinned out, with hits kept by preference.

SMILES	Lung fibro prol	HCT116 bCat-KO	HUVEC prolif 384	H69AR growth 86K	PTEN del growth
CCOc1ccccc1NC(=O)c1cccc(NC(=O)c2ccco2)c1	60.0	103.1	58.0	25.4*	98.2
COc1cccc(-c2nc(NC(C)(C)C)c3ccccc3n2)c1O	80.0	78.5	67.2	32.5*	75.1
COc1cccc(-n2c(SCC(=O)NCCc3ccccc3)nnc2-c2ccoc2C)c1	98.0	88.6	91.7	100.7	91.4
CC(C)c1ccc(N=c2c([N+](=O)[O-])nn(-c3ccc4c(c3)OCCO4)n2O)cc1	·	87.8	·	·	86.8
CCOC(=O)N1CCC(NC(=O)c2ccc3c(c2)N(Cc2ccc(C)cc2)CCS3)CC1	75.2	70.0	67.6	37.8*	78.3
O=C(Nc1ccccc1)Nc1nccs1	96.9	78.6	79.0	88.5	80.6
CCC(=O)N1N=C(c2c(-c3ccccc3)c3cc(Cl)ccc3[nH]c2=O)CC1c1ccco1 (stereo not given)	·	58.1	·	·	45.5
Cc1ccccc1-c1nc2ccccc2c(=O)n1/N=C/c1ccccc1[N+](=O)[O-]	·	77.0	·	·	66.3
O=C1OC(NC(=O)c2ccccc2)C(n2cc(CO)nn2)=C1Cl (stereo not given)	94.2	93.1	85.6	53.8	95.8
O=C(NCC(c1cccs1)N1CCOCC1)c1cc([N+](=O)[O-])ccc1Cl (stereo not given)	·	87.0	·	·	90.8
O=C(COC(=O)CNC(=O)c1ccc(Cl)cc1)Nc1ccc(Cl)cc1C(F)(F)F	·	95.0	·	·	91.6
N#C/C(=C\c1ccccc1C(F)(F)F)C(=O)Nc1ccccc1	·	76.8	·	·	75.0
COc1cccc2cc(C(=O)NCc3ccco3)c(=Nc3ccc(C(=O)O)cc3)oc12	85.5	66.8	77.9	11.9*	49.0
COc1ccc(NC2=C(C(C)=O)C(c3ccc4c(c3)OCO4)C(C(C)=O)C(C)(O)C2)cc1 (stereo not given)	90.0	94.0	86.6	83.1	89.8
CCCCn1c(CCC)nc([N+](=O)[O-])c1Sc1ccc(Cl)cn1	72.0	16.2	77.1	2.4*	13.7
Cc1cc(=O)n2[nH]c(C)c(-c3ccc(Cl)cc3)c2n1	78.5	21.2	70.8	36.1*	18.1
O=C(COc1ccccc1)Nc1nc2ccccc2[nH]1	99.5	98.7	101.6	102.4	98.6
Cc1csc2c(=O)n3c(nc12)CCCCC3	97.4	99.0	99.2	100.3	100.0
O=C(CN(Cc1ccccc1)S(=O)(=O)c1ccc(Br)cc1)NCc1ccco1	96.5	86.4	99.1	97.8	·
CC12CN3CC(C)(CN(C1)C31C(=O)N(Cc3ccccc3)c3ccccc31)C2=O (stereo not given)	91.8	·	88.4	85.6	·
CCOC(=O)c1ccc2c(c1)nc(COc1ccccc1C#N)n2CC	98.6	·	78.3	19.8*	·
CN(C)CCNC(=O)c1ccc(COc2ccc(Cl)cc2Cl)cc1	24.6*	3.1*	2.4*	1.4*	1.6*
CCOC(=O)c1ccc(N=c2sc(C(=O)OC)cc(=O)n2Cc2ccc3c(c2)OCO3)cc1	96.3	6.5	82.1	33.3*	13.8
CCOC(=O)N1CCC(NC(=O)c2ccc3c(c2)N(C)CCS3)CC1	94.2	97.4	84.1	37.3*	90.8
COc1ccccc1NC(=S)NNC(=S)Nc1ccc(OC(F)F)cc1	·	87.9	·	·	81.5
SMILES	Lung fibro prol	HCT116 bCat-KO	HUVEC prolif 384	H69AR growth 86K	PTEN del growth
O=[N+]([O-])c1cc(-c2ncccn2)c([N+](=O)[O-])s1	·	2.2*	·	·	6.6
COc1ccc(NC2=NC(=S)N(c3ccccc3C)C23CCCCC3)cc1	·	94.7	·	·	101.0
O=C(CSc1nnc(COc2ccc(Cl)cc2)o1)N1c2ccccc2CCc2ccccc21	61.5	29.5	92.5	9.1*	38.4
O=C(Nc1cccc(F)c1)C1CCN(C(=O)c2ccc(Br)cc2)CC1	101.6	68.6	91.6	33.9*	68.7
Brc1ccc(CSc2nnc(-c3ccccn3)n2Cc2ccco2)cc1	49.4*	11.1	52.1	21.1*	9.7
COC(=O)C(C)Sc1nc2c([nH]c3ccccc32)c(=O)n1C (stereo not given)	99.3	46.4	82.0	38.8*	39.0
CCN(CC)CCNC(=O)c1ccc(N2CCCCC2)c(NS(=O)(=O)c2ccc(C)cc2)c1	67.1	1.8*	66.1	76.8	1.8*
COc1cccc2cc(C(=O)NCc3ccco3)c(=O)oc12	·	90.6	·	·	98.4
COC(=O)/C(=C1/Oc2ccc(C(C)(C)C)cc2S1)C(F)(F)F	·	97.5	·	·	104.0
CCOC(=O)CC(=O)CSc1nc2c(c(C)c1C#N)CCC2	103.5	94.2	78.5	12.1*	82.3
CCc1ccc(N2C(=O)c3sc4nnc(-c5ccccc5)c(=O)n4c3C2=O)cc1	60.8	101.0	81.0	30.3*	85.7
Clc1ccc(OCCCNCc2ccccc2)c(Br)c1	·	1.2*	·	·	1.7*
Cc1cc(NCCCN2CCOCC2)n2nc(C)c(-c3ccc(F)cc3)c2n1	80.5	69.8	73.1	15.4*	66.8
CCCCCCCCCCn1c2c(c(=N)c3c1CCC3)CCC2	8.6*	1.6*	4.3*	1.8*	0.9*
O=C(O)c1ccc(NS(=O)(=O)c2cc(Cl)ccc2Cl)cc1	92.8	93.8	81.0	103.3	85.8
S=C(NCC1CCCO1)Nc1ccc(Cl)cc1Cl (stereo not given)	·	96.1	·	·	102.4
OCCNc1c2ccccc2nc2c(F)c(F)c(F)c(F)c12	·	1.5*	·	·	1.1*
Cc1ccc(C)c(N2CCN(CCCNC(=O)Cn3cc4c(n3)CCC(C)C4)CC2)c1 (stereo not given)	73.2	9.9	15.4*	45.5	8.6
O=C(/C=C/c1ccc(Br)cc1)c1ccc(NC(=O)c2ccco2)cc1	·	1.8*	·	·	2.1*
COc1cccc(C2CC(c3cccc(Br)c3)n3nc(N)nc3N2)c1 (stereo not given)	102.8	86.0	94.4	97.7	81.1
CCOC(=O)c1c(C)c(C(=O)N2CCc3ccccc3C2)c(C)n1CC	91.7	54.5	69.8	15.9*	51.4
N#C/C(=C/c1ccc(N2CCCCCC2)o1)c1cccc(F)c1	86.6	46.5	94.6	37.0*	68.6
COc1cc(/C=C2\CC/C(=C\c3cc(OC)c(O)c(OC)c3)C2=O)cc(OC)c1O	·	2.1*	·	·	2.5*
CCCNC(=S)N1CCC(C(=O)c2ccc(OC)cc2)CC1	·	93.5	·	·	85.2
CC(=O)NS(=O)(=O)c1ccc(NC(=O)CN2C(=O)C3C4C=CC(C4)C3C2=O)cc1 (stereo not given)	·	90.8	·	·	98.2
SMILES	Lung fibro prol	HCT116 bCat-KO	HUVEC prolif 384	H69AR growth 86K	PTEN del growth
O=C(C1CCCN(S(=O)(=O)Cc2ccccc2)C1)N1CCC(Cc2ccccc2)CC1 (stereo not given)	99.2	76.9	86.4	26.3*	83.6
COCCNC(=O)CCSc1nc(-c2ccc(OC)cc2)cc(C(F)(F)F)n1	106.5	94.5	93.3	67.9	82.1
Cc1cc2nnc(SCCCCN3C(=O)c4ccccc4C3=O)n2c2ccccc12	·	100.9	·	·	99.1
CCOc1ccc2nc(N3CCC(C(=O)N4CCN(c5ncccn5)CC4)CC3)sc2c1	98.7	·	109.8	38.3*	·
N#CC1(C#N)COC23CCCCC2C1(C#N)C(=N)O3 (stereo not given)	66.0	96.2	77.7	8.2*	101.6
Cc1nn2c(NCC(C)C)c3c(nc2c1-c1ccccc1)CCC3	88.5	91.6	100.7	33.8*	83.5
CC1=NNC(=O)/C1=C\c1cn(-c2ccccc2)nc1-c1ccc(Cl)cc1	·	1.4*	·	·	1.4*
O=[N+]([O-])c1ccc(Sc2cccc3cccnc23)c([N+](=O)[O-])c1	4.2*	1.6*	50.3	1.6*	2.2*
